ChEMBL document CHEMBL2311339, “Identification of GZD824 as an orally bioavailable inhibitor that targets phosphorylated and nonphosphorylated breakpoint cluster region-Abelson (Bcr-Abl) kinase and overcomes clinically acquired mutation-induced resistance against imatinib” (J Med Chem, 2013)
Values belong to the molecule of their own block, whether it stands above or below them. Activity calls are given as the source filed them. The calls are words filed in the database; no cut-off is given here.

Legend:
[1] = Cytotoxicity against mouse BA/F3 cells assessed as growth inhibition after 72 hrs by CCK-8 assay; settings: BaF3, 72 h
[2] = Cytotoxicity against mouse BA/F3 cells expressing BCR-ABL Y253F mutant assessed as growth inhibition after 72 hrs by CCK-8 assay; settings: BaF3, 72 h
[3] = Cytotoxicity against mouse BA/F3 cells expressing BCR-ABL E255V mutant assessed as growth inhibition after 72 hrs by CCK-8 assay; settings: BaF3, 72 h
[4] = Cytotoxicity against mouse BA/F3 cells expressing BCR-ABL H396R mutant assessed as growth inhibition after 72 hrs by CCK-8 assay; settings: BaF3, 72 h
cells [5] = settings: Mus musculus, BaF3, 72 h
[6] = Cytotoxicity against mouse BA/F3 cells expressing BCR-ABL E359V mutant assessed as growth inhibition after 72 hrs by CCK-8 assay; settings: BaF3, 72 h
[7] = Cytotoxicity against mouse BA/F3 cells expressing BCR-ABL L248V mutant assessed as growth inhibition after 72 hrs by CCK-8 assay; settings: BaF3, 72 h
cells [8] = settings: Mus musculus, BaF3, 72 h; remark: listed apart in the source
[9] = Cytotoxicity against mouse BA/F3 cells expressing BCR-ABL E255K mutant assessed as growth inhibition after 72 hrs by CCK-8 assay; settings: BaF3, 72 h
[10] = Cytotoxicity against mouse BA/F3 cells expressing BCR-ABL M351T mutant assessed as growth inhibition after 72 hrs by CCK-8 assay; settings: BaF3, 72 h
[11] = Cytotoxicity against mouse BA/F3 cells expressing BCR-ABL F317L mutant assessed as growth inhibition after 72 hrs by CCK-8 assay; settings: BaF3, 72 h
[12] = Cytotoxicity against mouse BA/F3 cells expressing wild type BCR-ABL assessed as growth inhibition after 72 hrs by CCK-8 assay; settings: BaF3, 72 h
[13] = Cytotoxicity against mouse BA/F3 cells expressing BCR-ABL F486S mutant assessed as growth inhibition after 72 hrs by CCK-8 assay; settings: BaF3, 72 h
[14] = Cytotoxicity against mouse BA/F3 cells expressing BCR-ABL Y253H mutant assessed as growth inhibition after 72 hrs by CCK-8 assay; settings: BaF3, 72 h
cells [15] = settings: Mus musculus, BaF3, 72 h; remark: listed apart in the source
[16] = Cytotoxicity against mouse BA/F3 cells expressing BCR-ABL F317V mutant assessed as growth inhibition after 72 hrs by CCK-8 assay; settings: BaF3, 72 h
[17] = Cytotoxicity against mouse BA/F3 cells expressing BCR-ABL E355G mutant assessed as growth inhibition after 72 hrs by CCK-8 assay; settings: BaF3, 72 h
BaF3 [18] = experiment: Antitumor activity against mouse BA/F3 cells expressing BCR-ABL T315I mutant allografted in SCID mouse assessed as suppression of cell proliferation at 100 mg/kg/day, po qd for 10 days relative to untreated vehicle; format: functional, organism-based
In short: (§1)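 Ba/F3 cells coexpressing Bcr-Abl T315I and firefly luciferase were injected iv (2 × 10^6 cells/0.1 mL saline) into SCID nude mice. At 5−7 days, mice were imaged after ip D-luciferin under halothane and randomized by signal. Dosing was oral gavage once daily for 10 days in DMSO/Cremophor/ethanol/saline vehicle. Luminescence was imaged after dosing; survival was analysed by Kaplan−Meier with log-rank test.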

BaF3 [19] = experiment: Antitumor activity against mouse BA/F3 cells expressing wild type BCR-ABL allografted in SCID mouse assessed as inhibition of tumor growth at 50 mg/kg, po qd for 14 days; format: functional, organism-based; design: dose 50 mg/kg
In short: (§2)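 Subcutaneous allograft: Ba/F3 cells stably carrying Bcr-Abl (WT or T315I), 2.5 × 10^7 cells/mL in saline, 0.2 mL into the right flank. Randomized at 100−200 mm3, n = 10 per group. Oral gavage once daily for 14 days in DMSO/Cremophor/ethanol/saline vehicle. Tumor volume (L × W²/2) every 2 days; unpaired t test versus vehicle.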

BaF3 [20] = experiment: Antitumor activity against mouse BA/F3 cells expressing BCR-ABL T315I mutant allografted in SCID mouse assessed as increased survival at 100 mg/kg/day, po qd for 10 days; format: functional, organism-based; in short: as §1
BaF3 [21] = experiment: Antitumor activity against mouse BA/F3 cells expressing BCR-ABL T315I mutant allografted in SCID mouse assessed as inhibition of tumor growth at 100 mg/kg/day, po qd for 14 days; format: functional, organism-based; in short: as §2
K562 [22] = experiment: Antitumor activity against human K562 cells xenografted in mouse assessed as induction of tumor stasis at 50 mg/kg, […]; format: functional, organism-based; design: dose 50 mg/kg
K562 [23] = experiment: Cytotoxicity against imatinib-resistant human K562 cells expressing BCR-ABL Q252H mutant assessed as growth inhibition after 72 hrs by CCK-8 assay; format: functional, cell-based; settings: K562, 72 h
In short: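 The K562 subline was made imatinib-resistant by 3 months of exposure to imatinib from 0.1 to 5 μM, followed by clonal selection and sequencing to confirm Q252H. Cells were seeded at about 3000 cells/well, treated 24 h later for 72 h, then given CCK-8 for 3 h. Read-out was OD450 − OD650 normalized to vehicle; IC50 is the mean of three experiments.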

U-937 = experiment: Cytotoxicity against human U937 cells […] assessed as growth inhibition after 72 hrs by CCK-8 assay; format: functional, cell-based; settings: U-937, 72 h
In short: (§3)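 Log-phase human leukemia cells were seeded at about 3000 cells/well and treated 24 h later for 72 h. CCK-8 was then incubated with the cells for 3 h and read as OD450 − OD650. Viability was normalized to vehicle wells and cell-free blanks, and IC50 taken as the mean of three experiments.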

K562 [24] = experiment: Cytotoxicity against human K562 cells expressing BCR-ABL assessed as growth inhibition after 72 hrs by CCK-8 assay; format: functional, cell-based; settings: K562, 72 h; in short: as §3
HL-60 = experiment: Cytotoxicity against human HL60 cells […] assessed as growth inhibition after 72 hrs by CCK-8 assay; format: functional, cell-based; settings: HL-60, 72 h; in short: as §3
[25] = Cytotoxicity against human KU812 cells expressing BCR-ABL assessed as growth inhibition after 72 hrs by CCK-8 assay; format: functional, cell-based; settings: KU812, 72 h; in short: as §3
[26] = Cytotoxicity against human SUP-B15 cells expressing BCR-ABL assessed as growth inhibition after 72 hrs by CCK-8 assay; format: functional, cell-based; settings: SUP-B15, 72 h; in short: as §3
MOLT-4 = experiment: Cytotoxicity against human MOLT4 cells […] assessed as growth inhibition after 72 hrs by CCK-8 assay; format: functional, cell-based; settings: MOLT-4, 72 h; in short: as §3

IC50 (cells [5]): 3600 nM
IC50 (cells [8]): 5.1 nM
IC50 (cells [15]): 8 nM
SMILES: Cc1nc(Nc2ncc(C(=O)Nc3c(C)cccc3Cl)s2)cc(N2CCN(CCO)CC2)n1 [DASATINIB]
IC50 [1]: 2500 nM
IC50 [2]: 17 nM
IC50 [3]: 23 nM
IC50 [4]: 3800 nM
IC50 [6]: 1.3 nM
IC50 [7]: 29 nM
IC50 [9]: 3.2 nM
IC50 [10]: 0.2 nM
IC50 [11]: 19 nM
IC50 [12]: 1.9 nM
IC50 [13]: 0.9 nM
IC50 [14]: 2.3 nM
IC50 [16]: 25 nM
IC50 [17]: 15 nM

IC50 (cells [5]): 12200 nM
IC50 (cells [8]): 5200 nM
IC50 (cells [15]): 3600 nM
SMILES: Cc1ccc(NC(=O)c2ccc(CN3CCN(C)CC3)cc2)cc1Nc1nccc(-c2cccnc2)n1 [IMATINIB]
Activity (BaF3 [18]): inactive
TGI (BaF3 [19]): Active
IC50 [1]: 13500 nM
Activity (BaF3 [20]): inactive
IC50 [2]: 9200 nM
IC50 [3]: > 10000 nM
TGI (BaF3 [21]): inactive
IC50 [4]: 11100 nM
IC50 [6]: 590 nM
Activity (K562 [22]): inactive
IC50 [7]: 12200 nM
IC50 [9]: 5600 nM
IC50 [10]: 240 nM
IC50 [11]: 3300 nM
IC50 [13]: 1000 nM
IC50 [14]: 12500 nM
IC50 [16]: 9500 nM
IC50 [17]: 1600 nM

IC50 (cells [5]): 16000 nM
IC50 (cells [8]): 150 nM
SMILES: Cc1cn(-c2cc(NC(=O)c3ccc(C)c(Nc4nccc(-c5cccnc5)n4)c3)cc(C(F)(F)F)c2)cn1 [NILOTINIB]
IC50 [1]: 15100 nM
IC50 [2]: 1400 nM
IC50 [3]: 1200 nM
IC50 [4]: 21100 nM
IC50 [7]: 3000 nM
IC50 [9]: 170 nM
IC50 [10]: 3 nM
IC50 [11]: 160 nM
IC50 [12]: 22 nM
IC50 [13]: 9.5 nM
IC50 [14]: 1000 nM
IC50 [16]: 2900 nM
IC50 [17]: 130 nM

SMILES: CC(=O)O[C@H]1C(=O)[C@@]2(C)[C@H]([C@H](OC(=O)c3ccccc3)[C@]3(O)C[C@H](OC(=O)[C@H](O)[C@@H](NC(=O)c4ccccc4)c4ccccc4)C(C)=C1C3(C)C)[C@]1(OC(C)=O)CO[C@@H]1C[C@@H]2O [PACLITAXEL]
IC50 (K562 [23]): 7 nM
IC50 (U-937): 2.3 nM
IC50 (K562 [24]): 5.1 nM
IC50 (HL-60): 5.8 nM
IC50 [25]: 5.3 nM
IC50 [26]: 8 nM
IC50 (MOLT-4): 2.7 nM
